# Laboratory results as given in PubChem BioAssay.
# Activity calls are given as the source filed them.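 Rule for the calls, unless noted: active = a full or partial loss of lipid-probe fluorescence in the fish gall bladder, intestine or both, judged by eye; inactive = no fluorescence loss, or compound toxic to the fish.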
# Columns and labels:
# [1] = inhibitors of TNFa-induced NFkB p65 translocation, primary screen, imaging, HUVEC, MLSMR starter and 10KST1 sets (AID 438;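 active = inhibition above 20% together with a positive visual image hit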;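 note: compound added about 3h40 before a 20 min TNFalpha stimulation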;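 for inhibition: signal is the nuclear over cytoplasmic p65 intensity ratio per well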); details: HUVEC TNFa-induced p65 nuclear translocation; cell count: measured here: nuclei count (cytotoxicity indicator), at 2.08 µM; inhibition: at 2 µM, stronger effect = higher value, 0% TNFa-plus-vehicle, 100% no-TNFa wells
# [2] = inhibitors of E-selectin induction by TNFa, primary screen, imaging, HUVEC, immunofluorescence, MLSMR starter and 10KST1 sets (AID 487;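 active = visually confirmed hit in the image check and inhibition above 20%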;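 for inhibition: signal is fraction of cell area covered by stained E-selectin grains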;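 for nuclei count: 100% = median nuclei count of all wells on the same plate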); details: HUVEC TNFalpha-induced E-selectin immunofluorescence imaging, at 2 µM; inhibition: stronger effect = higher value; nuclei count: measured here: cell number, toxicity
# [3] = DUSP6 inhibitors restoring Erk phosphorylation by chemical complementation, primary imaging in DUSP6-transfected HeLa (AID 609;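 active = compounds giving at least 50% inhibition in the cell-based MKP-3 phosphatase rescue imaging test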;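 for inhibition: phospho-Erk level distribution per well compared with pooled transfected vehicle control wells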); details: HeLa MKP-3 transfected, phospho-Erk imaging KS statistic, at 10 µM, cells stimulated with TPA for 15 min
# [4] = target: Dual specificity protein phosphatase 6 (Homo sapiens) (UniProt Q16828); experiment: as above; details: HeLa MKP-3 transfected, phospho-Erk imaging KS statistic; at 10 µM; stronger effect = higher value; cells stimulated with TPA for 15 min
# [5] = target: Voltage-gated potassium channel subunit beta-2 (Rattus norvegicus) (UniProt P62483); experiment: KvBeta enzyme negative modulators, primary screen, biochemical, NADPH fluorescence (AID 622;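 active = fluorescence slope higher than the sample average by over 3 SD, cut at about -0.22 in these data, passing the limit was not always enough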;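 note: slope of raw intensity against log time taken from 70 to 1610 s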); details: recombinant KvBeta, 4-cyanobenzaldehyde reduction, at 10 µM, stronger effect = higher value
# [6] = target: Voltage-gated potassium channel subunit beta-2 (Rattus norvegicus) (UniProt P62483); experiment: KvBeta positive modulators, primary screen, biochemical, NADPH fluorescence (AID 623;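 active = NADPH fluorescence slope more negative than the mean of all samples by about 3 SD, 99.7% confidence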;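 note: fluorescence intensity change per second fitted from 20 to 320 s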); details: Recombinant KvBeta, NADPH fluorescence decrease slope, 10 min; at 10 µM; stronger effect = lower value
# [7] = target: Alpha-2C adrenergic receptor (Homo sapiens) (UniProt P18825); experiment: modulators of alpha2C/GIRK thallium flux, primary screen, cell-based, HEK293 alpha2C/GIRK1/2 (AID 624;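 active = fluorescence slope after compound addition differing from the mean of all screened samples at 99.7% confidence, in either direction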;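 note: slope of fluorescence ratio to pre-addition baseline per second over 15 to 24 s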); details: thallium flux BTC fluorescence, at 10 µM, actives lie on both sides
# [8] = inhibitors of larval lipid processing in zebrafish, primary screen, whole organism, PED6 fluorescence, gall bladder and intestine (AID 686); details: Zebrafish larvae PED6 lipid processing, fluorescence scoring; screened at 20 µM (by protocol);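 note: larvae 5 to 7 days old with five fish per well; signal comes from phospholipase A2 cleavage of quenched PED6 carried via bile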
# Outline: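 Incubation: overnight exposure of larvae to compound plus PED6 / Test system: live zebrafish larvae aged 5-7 days, whole organism / Amount: 5 larvae per well / Read-out basis: visual per-well fluorescence inhibition score / Signal: visual fluorescence microscopy scoring of gall bladder, gut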
# [9] = inhibitors of Chlamydomonas gravitaxis, primary screen, whole organism, Chlamydomonas reinhardtii, WT vs cilia-less mutant, absorbance, 96-well (AID 463189;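 active = inhibition at or above 50% relative to wild type and mutant plate controls; inactive = inhibition below 50%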;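 note: 0% = wild type cc124 cells in DMSO and 100% = ciliumless bld1 mutant cells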); details: OD600 absorbance, 2 days, at 10 µM, stronger effect = higher value
# [10] = measured here: cell density z-score
# [11] = measured here: nuclear c-Myc green intensity z-score
# [12] = measured here: nuclear pErk red intensity z-score, stronger effect = higher value
# Alpha-2C adrenergic receptor (Homo sapiens), sequence (P18825 whole entry, looked up): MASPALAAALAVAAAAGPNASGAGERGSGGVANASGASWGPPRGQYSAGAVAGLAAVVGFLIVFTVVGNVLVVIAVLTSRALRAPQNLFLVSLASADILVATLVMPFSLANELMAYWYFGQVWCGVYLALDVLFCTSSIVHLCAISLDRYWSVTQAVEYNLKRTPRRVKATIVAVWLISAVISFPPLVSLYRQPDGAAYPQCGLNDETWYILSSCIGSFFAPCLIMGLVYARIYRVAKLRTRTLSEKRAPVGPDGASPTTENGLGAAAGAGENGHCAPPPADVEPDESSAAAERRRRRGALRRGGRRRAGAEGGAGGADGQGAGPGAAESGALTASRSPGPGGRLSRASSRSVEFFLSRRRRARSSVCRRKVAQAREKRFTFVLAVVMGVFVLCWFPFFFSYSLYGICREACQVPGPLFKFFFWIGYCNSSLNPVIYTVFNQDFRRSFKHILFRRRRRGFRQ
# Voltage-gated potassium channel subunit beta-2 (Rattus norvegicus), sequence (P62483 whole entry, looked up): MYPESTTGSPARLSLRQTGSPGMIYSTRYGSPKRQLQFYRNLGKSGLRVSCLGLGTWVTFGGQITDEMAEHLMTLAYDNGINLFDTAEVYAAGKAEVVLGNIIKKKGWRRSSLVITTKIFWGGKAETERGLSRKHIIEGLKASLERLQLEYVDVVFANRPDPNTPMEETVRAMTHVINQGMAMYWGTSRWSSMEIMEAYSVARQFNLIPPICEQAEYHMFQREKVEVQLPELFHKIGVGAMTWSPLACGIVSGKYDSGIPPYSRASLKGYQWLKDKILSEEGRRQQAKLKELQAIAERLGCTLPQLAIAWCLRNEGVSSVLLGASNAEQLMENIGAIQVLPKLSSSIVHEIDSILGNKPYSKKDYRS
# Dual specificity protein phosphatase 6 (Homo sapiens), sequence (Q16828 whole entry, looked up): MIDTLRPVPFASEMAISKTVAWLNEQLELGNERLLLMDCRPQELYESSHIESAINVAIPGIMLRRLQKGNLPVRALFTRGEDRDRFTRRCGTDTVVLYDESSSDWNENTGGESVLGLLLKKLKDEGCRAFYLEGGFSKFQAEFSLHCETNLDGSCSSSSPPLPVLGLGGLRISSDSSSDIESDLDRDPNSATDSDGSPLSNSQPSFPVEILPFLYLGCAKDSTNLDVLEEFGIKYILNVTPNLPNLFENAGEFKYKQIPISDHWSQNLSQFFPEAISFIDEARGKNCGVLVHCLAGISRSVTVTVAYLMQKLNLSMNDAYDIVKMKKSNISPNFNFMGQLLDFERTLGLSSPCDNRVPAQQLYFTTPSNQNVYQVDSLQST
SMILES,cell count [1],inhibition [1],inhibition [2],nuclei count [2] [%],"z-score [3, 10]","z-score [3, 11]","z-score [3, 12]",inhibition [4],fluorescence slope [5],NADPH fluorescence slope [6],slope [7],outcome [8],inhibition [9]
COn1c(=S)[nH]c2ccccc2c1=O,454,0.3% (inactive),-12.8% (inactive),98.1,-1.19,0.293,-0.609,3.5% (inactive),-0.496 (inactive),-7.7e-06 (inactive),0.00619 (inactive),inactive,1.26% (inactive)
CCOC(=O)c1c(C)n(C)c2ccc(OC)c(NC(=O)CN3CCSCC3)c12,331,-7.1% (inactive),35.2% (inactive),91.7,-1.52,-0.0806,1.39,5.42% (inactive),-0.449 (inactive),-1.5e-05 (inactive),0.0065 (inactive),inactive,37% (inactive)
CCC(=O)Nc1cc(-c2nn(C)c(=O)c3ccccc23)ccc1N1CCCCC1,527,-10.5% (inactive),-20.7% (inactive),161,-0.258,-0.867,0.981,-3.5% (inactive),-0.373 (inactive),-2.2e-05 (inactive),0.00441 (inactive),inactive,25.8% (inactive)
CCCCNC(=O)N1CCOCCOCCN(C(=O)NCCCC)CCOCCOCC1,546,-15.4% (inactive),-120% (inactive),144,1.2,-1.56,0.0473,3.97% (inactive),-0.526 (inactive),-2.2e-05 (inactive),0.00599 (inactive),inactive,17.8% (inactive)
O=C(O)CC(NCc1ccco1)C(=O)OCC1CCCO1 (stereo unspecified),557,-3.4% (inactive),-26.1% (inactive),134,0.185,-1.18,-0.884,5.26% (inactive),-0.369 (inactive),-2.3e-05 (inactive),0.00498 (inactive),inactive,17.1% (inactive)
CCn1nnc(C(=O)O)c1C(=O)O,547,-8.1% (inactive),-105% (inactive),113,-1.6,1.43,0.467,-1.98% (inactive),-0.486 (inactive),-3.2e-05 (inactive),0.00833 (inactive),inactive,-1.97% (inactive)
COc1ccc(OC)c2c(N)c(C#N)c(C(F)(F)C(F)(F)F)nc12,295,-8.5% (inactive),9% (inactive),85.5,1,-1.13,-0.419,21% (inactive),-0.402 (inactive),-3.3e-05 (inactive),0.00519 (inactive),inactive,-13.9% (inactive)
Cc1ccccc1OCC(O)Cn1c(N2CCN(c3ccccc3)CC2)nc2c1c(=O)[nH]c(=O)n2C (stereo unspecified),519,-0.6% (inactive),-227% (inactive),134,-0.379,-1.18,0.818,8.76% (inactive),-0.537 (inactive),-3.2e-05 (inactive),0.00634 (inactive),inactive,22.7% (inactive)
c1ccc(-c2nnc3sc(Cc4cccs4)nn23)cc1,602,-16% (inactive),-149% (inactive),174,0.71,-1.88,-0.974,11.9% (inactive),-0.467 (inactive),-0.000133 (inactive),0.00581 (inactive),active; no signal in gallbladder only,21.4% (inactive)
COc1ccccc1N(O)C1CC(=O)N(c2ccc(F)cc2)C1=O (stereo unspecified),304,-7.6% (inactive),-18.5% (inactive),92,-1.81,1.54,0.452,13.4% (inactive),-0.46 (inactive),-0.000168 (inactive),0.00806 (inactive),inactive,-1.02% (inactive)
O=C1C=C(O)CC(c2ccco2)C1 (stereo unspecified),558,5.7% (inactive),-59% (inactive),82,0.0297,0.982,0.298,-6.48% (inactive),-0.469 (inactive),-0.00033 (inactive),0.00402 (inactive),inactive,-1.54% (inactive)
O=C1CC(NCc2ccc3c(c2)OCO3)C(=O)N1Cc1ccc2c(c1)OCO2 (stereo unspecified),521,5.6% (inactive),-127% (inactive),139,0.834,0.684,-0.627,15.8% (inactive),-0.505 (inactive),-3.7e-05 (inactive),0.00655 (inactive),inactive,17.7% (inactive)
CN1CCc2nc(SCC(=O)Nc3ccc(Cl)cc3)c(C#N)cc2C1,378,-14.3% (inactive),-155% (inactive),162,1.95,-0.641,-1.16,12.3% (inactive),-0.422 (inactive),-0.000135 (inactive),0.0059 (inactive),inactive,0.323% (inactive)
Oc1ccc2c(c1)C1CCCC1(N1CCOCC1)O2 (stereo unspecified),414,0.7% (inactive),-83.5% (inactive),128,0.996,-0.205,-1.79,3.42% (inactive),-0.458 (inactive),-0.000124 (inactive),0.005 (inactive),inactive,-3.55% (inactive)
Clc1ccc(-c2nn3c(-c4cccc(Cl)c4)nnc3s2)cc1,603,-0.1% (inactive),-90.1% (inactive),150,-0.779,0.764,-0.704,-2.47% (inactive),-0.42 (inactive),-9.2e-05 (inactive),0.00631 (inactive),inactive,33% (inactive)
O=C(O)CC(C(=O)OCC1CCCO1)N1CCOCC1 (stereo unspecified),526,-5.8% (inactive),-141% (inactive),145,0.582,-0.928,-1.26,10.5% (inactive),-0.518 (inactive),-4.1e-05 (inactive),0.00538 (inactive),inactive,-1.05% (inactive)
CCOc1cccc(-c2nnc3sc(COc4ccccc4)nn23)c1,537,-7.5% (inactive),40.9% (inactive),91.9,1.73,-0.94,-0.568,-4.27% (inactive),-0.433 (inactive),-9.6e-05 (inactive),0.00533 (inactive),inactive,17.6% (inactive)
COC(=O)CCc1c(C)[nH]c(C(=O)OCc2ccccc2)c1C,596,-4.1% (inactive),-34% (inactive),179,-1.2,-0.0699,0.772,-5.89% (inactive),-0.487 (inactive),-0.00013 (inactive),0.00445 (inactive),inactive,-0.974% (inactive)
CNC(=O)c1cc2ccccc2o1,323,-23.3% (inactive),-72.9% (inactive),132,-1.3,-0.443,-1.56,-5.26% (inactive),-0.428 (inactive),-4.2e-05 (inactive),0.00621 (inactive),inactive,32% (inactive)
C=CCOC(=O)C1=C(C)NC(SCC(=O)N(CC)CC)=C(C#N)C1c1ccccc1 (stereo unspecified),348,-0.8% (inactive),-27.9% (inactive),140,1.19,0.414,-0.822,-0.584% (inactive),-0.405 (inactive),-1.3e-05 (inactive),0.00552 (inactive),inactive,4.36% (inactive)
Cc1cccc2c1NC(C)CC2C (stereo unspecified),424,-23.2% (inactive),-291% (inactive),187,1.31,-0.632,-0.589,7.7% (inactive),-0.292 (inactive),-6.6e-06 (inactive),0.00419 (inactive),active; weak signal in gallbladder and intestine,5.59% (inactive)
COc1cccc(C2/C(=C(/O)c3ccc(C)cc3)C(=O)C(=O)N2Cc2ccco2)c1 (stereo unspecified),552,-6.3% (inactive),-20% (inactive),123,0.537,0.655,-1.35,4.72% (inactive),-0.512 (inactive),-5.6e-05 (inactive),0.00539 (inactive),inactive,15.2% (inactive)
CCOc1cccc(-c2nnc3sc(-c4ccco4)nn23)c1,668,-1.9% (inactive),-152% (inactive),182,0.882,2.36,-0.0575,-13.3% (inactive),-0.428 (inactive),-0.000142 (inactive),0.00609 (inactive),inactive,18.3% (inactive)
CCOc1ccc(Cc2nc(N)nc(N)n2)cc1,344,-18.3% (inactive),-269% (inactive),155,-1.09,-0.542,-0.613,-8.76% (inactive),-0.447 (inactive),-0.000176 (inactive),0.00481 (inactive),inactive,6.25% (inactive)
CSC1=C(C#N)C(c2ccc(C)s2)CC(=O)N1 (stereo unspecified),411,-0.1% (inactive),13.9% (inactive),63.5,0.0106,2.55,-0.606,13.2% (inactive),-0.511 (inactive),-5e-05 (inactive),0.00472 (inactive),inactive,24% (inactive)
Fc1ccc2[nH]c3c(N4CCN(c5ccccc5)CC4)ncnc3c2c1,424,5.2% (inactive),-109% (inactive),93.6,-1.72,-0.345,0.928,6.04% (inactive),-0.334 (inactive),6.6e-06 (inactive),0.005 (inactive),inactive,-1.66% (inactive)
CCOC(=O)C(CC(=O)O)N1CCCCC1 (stereo unspecified),485,-6.2% (inactive),-40.2% (inactive),89.2,-1.03,1.55,-0.781,3.5% (inactive),-0.367 (inactive),4.4e-05 (inactive),0.00418 (inactive),inactive,-13.4% (inactive)
